Data as given in ChEMBL document CHEMBL1138358, “Synthesis and in vivo antitumor evaluation of 2-methoxyestradiol 3-phosphate, 17-phosphate, and 3,17-diphosphate” (J Med Chem, 2007).

Columns and labels:
[1] = Drug level in Sprague-Dawley rat plasma at 1 mg/kg, iv after 60 mins; type: ADME, organism-based; parameters: dose 1 mg/kg, route intravenous
How it was run: (§1)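 Jugular-cannulated Sprague–Dawley rats were fasted overnight and given a single tail-vein dose in 45% (w/v) hydroxypropyl-β-cyclodextrin in water (0.5 mg/mL, 2 mL/kg). K-EDTA blood was drawn via the cannula and the plasma was frozen below −20 °C. Plasma was acidified with formic acid and analysed by negative-ion ESI LC-MS/MS (MRM). Standard curves were spiked into rat plasma.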

[2] = Drug level in Sprague-Dawley rat plasma at 1 mg/kg, iv after 15 mins; type: ADME, organism-based; parameters: dose 1 mg/kg, route intravenous; how it was run: as §1
SN12C = assay: Cytotoxicity against human SN12C cells; type: functional
Plasma [3] = assay: Drug level in Sprague-Dawley rat plasma at 1 mg/kg, iv assessed as 2-methoxyestradiol level after 15 mins; type: ADME, organism-based; parameters: dose 1 mg/kg, route intravenous; conditions: in vivo, 0.25 h; how it was run: as §1
Plasma [4] = assay: Drug level in Sprague-Dawley rat plasma at 1 mg/kg, iv assessed as 2-methoxyestradiol level after 30 mins; type: ADME, organism-based; parameters: dose 1 mg/kg, route intravenous; conditions: in vivo, 0.5 h; how it was run: as §1
UACC-62 = assay: Cytotoxicity against human UACC62 cells; type: functional
Plasma [5] = assay: Drug level in Sprague-Dawley rat plasma at 1 mg/kg, iv assessed as 2-methoxyestrone level after 15 mins; type: ADME, organism-based; parameters: dose 1 mg/kg, route intravenous; conditions: in vivo, 0.25 h; how it was run: as §1
SF-539 = assay: Cytotoxicity against human SF539 cells; type: functional
HCT-116 = assay: Cytotoxicity against human HCT116 cells; type: functional
Plasma [6] = assay: Drug level in Sprague-Dawley rat plasma at 1 mg/kg, iv assessed as 2-methoxyestradiol level after 60 mins; type: ADME, organism-based; parameters: dose 1 mg/kg, route intravenous; conditions: in vivo, 1 h; how it was run: as §1
Plasma [7] = assay: Drug level in Sprague-Dawley rat plasma at 1 mg/kg, iv assessed as 2-methoxyestrone level after 30 mins; type: ADME, organism-based; parameters: dose 1 mg/kg, route intravenous; conditions: in vivo, 0.5 h; how it was run: as §1
Plasma [8] = assay: Drug level in Sprague-Dawley rat plasma at 1 mg/kg, iv assessed as 2-methoxyestrone level after 5 mins; type: ADME, organism-based; parameters: dose 1 mg/kg, route intravenous; conditions: in vivo; how it was run: as §1
Plasma [9] = assay: Drug level in Sprague-Dawley rat plasma at 1 mg/kg, iv assessed as 2-methoxyestrone level after 60 mins; type: ADME, organism-based; parameters: dose 1 mg/kg, route intravenous; conditions: in vivo, 1 h; how it was run: as §1
Plasma [10] = assay: Drug level in Sprague-Dawley rat plasma at 1 mg/kg, iv assessed as 2-methoxyestradiol level after 5 mins; type: ADME, organism-based; parameters: dose 1 mg/kg, route intravenous; conditions: in vivo; how it was run: as §1
Plasma [11] = assay: Drug level in Sprague-Dawley rat plasma at 1 mg/kg, iv assessed as 2-methoxyestradiol level after 120 mins; type: ADME, organism-based; parameters: dose 1 mg/kg, route intravenous; conditions: in vivo, 2 h; how it was run: as §1
MDA-MB-435 = assay: Cytotoxicity against human MDA-MB-435 cells; type: functional
[12] = Drug level in Sprague-Dawley rat plasma at 1 mg/kg, iv after 5 mins; type: ADME, organism-based; parameters: dose 1 mg/kg, route intravenous; how it was run: as §1
[13] = Drug level in Sprague-Dawley rat plasma at 1 mg/kg, iv after 120 mins; type: ADME, organism-based; parameters: dose 1 mg/kg, route intravenous; how it was run: as §1
[14] = Drug level in Sprague-Dawley rat plasma at 1 mg/kg, iv after 30 mins; type: ADME, organism-based; parameters: dose 1 mg/kg, route intravenous; how it was run: as §1
Plasma [15] = assay: Drug level in Sprague-Dawley rat plasma at 1 mg/kg, iv assessed as 2-methoxyestrone level after 120 mins; type: ADME, organism-based; parameters: dose 1 mg/kg, route intravenous; conditions: in vivo, 2 h; how it was run: as §1
OVCAR-3 = assay: Cytotoxicity against human OVCAR-3 cells; type: functional
HOP-62 = assay: Cytotoxicity against human HOP62 cells; type: functional
DU-145 = assay: Cytotoxicity against human DU145 cells; type: functional
[16] = tested on: Lewis lung carcinoma cell line; assay: Antitumor activity against LLC cells inoculated in C57BL/6J mouse assessed as lung weight at 200 mg/kg, ip qd for 12 days; type: functional; conditions: route intraperitoneal
How it was run: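 LLC cells in exponential growth were harvested by brief trypsinization (0.25% trypsin, 0.02% EDTA, 1 min, 37 °C), washed and resuspended at 5 × 10⁵ cells/mL in Ca²⁺/Mg²⁺-free PBS. Mice were housed under SPF conditions, with 10 per group. From day 3 after tumor cell injection, compound was given ip daily for 12 days. On day 15, mean lung weight was corrected for non-tumor-bearing lung weight. T/C = (A − C)/(B − C) versus vehicle (0.1 mL).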

[17] = tested on: Lewis lung carcinoma cell line; assay: Antitumor activity against LLC cells inoculated in C57BL/6J mouse assessed as lung weight at 100 mg/kg, ip qd for 12 days; type: functional; conditions: route intraperitoneal
How it was run: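 LLC cells in exponential growth were harvested by brief trypsinization (1 min, 37 °C), washed, and resuspended at 5 × 10⁵ cells/mL in Ca²⁺/Mg²⁺-free PBS before injection into SPF-housed mice. From day 3 after injection, groups of 10 mice were dosed ip daily for 12 days. On day 15, mean lung weight was corrected for non-tumor-bearing lung weight. T/C = (A − C)/(B − C).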

## COc1cc2c(cc1O)CC[C@@H]1[C@@H]2CC[C@]2(C)[C@@H](OP(=O)(O)O)CC[C@@H]12
[1]
  concentration at 1 h: 21.2 ng/mL
[2]
  concentration at 0.25 h: 351 ng/mL
SN12C
  GI50: > 100 µM
Plasma [3]
  Cp: 15 ng/mL
Plasma [4]
  Cp: 9.2 ng/mL
UACC-62
  GI50: 38 µM
Plasma [5]
  Cp: 5 ng/mL
SF-539
  GI50: 75.9 µM
HCT-116
  GI50: 87.1 µM
Plasma [6]
  Cp: 5 ng/mL
Plasma [7]
  Cp: 5 ng/mL
Plasma [8]
  Cp: 5 ng/mL
Plasma [9]
  Cp: 5 ng/mL
Plasma [10]
  Cp: 34.1 ng/mL
Plasma [11]
  Cp: 5 ng/mL
MDA-MB-435
  GI50: 20 µM
[12]
  concentration at 5 min: 1320 ng/mL
[13]
  concentration at 2 h: 6.9 ng/mL
[14]
  concentration at 0.5 h: 138 ng/mL
Plasma [15]
  Cp: 5 ng/mL

## CCOP(=O)(OCC)O[C@H]1CC[C@H]2[C@@H]3CCc4cc(O)c(OC)cc4[C@H]3CC[C@]12C
SN12C
  GI50: 17.4 µM
UACC-62
  GI50: 14.4 µM
SF-539
  GI50: 19.5 µM
HCT-116
  GI50: 19 µM
OVCAR-3
  GI50: 15.1 µM
MDA-MB-435
  GI50: 13.2 µM

## COc1cc2c(cc1O)CC[C@@H]1[C@@H]2CC[C@]2(C)C(=O)CC[C@@H]12
Plasma [11]
  Cp: 5 ng/mL

## CCOP(=O)(OCC)Oc1cc2c(cc1OC)[C@H]1CC[C@]3(C)[C@@H](OP(=O)(OCC)OCC)CC[C@H]3[C@@H]1CC2
SN12C
  GI50: 16.6 µM
HOP-62
  GI50: 21.9 µM
DU-145
  GI50: 13.8 µM
UACC-62
  GI50: 11.5 µM
SF-539
  GI50: 19.5 µM
HCT-116
  GI50: 20.4 µM
OVCAR-3
  GI50: 55 µM
MDA-MB-435
  GI50: 56.2 µM

## COc1cc2c(cc1OP(=O)(O)O)CC[C@@H]1[C@@H]2CC[C@]2(C)[C@@H](OP(=O)(O)O)CC[C@@H]12
SN12C
  GI50: > 100 µM
HOP-62
  GI50: > 100 µM
DU-145
  GI50: > 100 µM
UACC-62
  GI50: > 100 µM
HCT-116
  GI50: > 100 µM
OVCAR-3
  GI50: > 100 µM
MDA-MB-435
  GI50: > 100 µM

## COc1cc2c(cc1O)CC[C@@H]1[C@@H]2CC[C@]2(C)[C@@H](O)CC[C@@H]12 [2-METHOXYESTRADIOL]
[1]
  concentration at 1 h: 11.3 ng/mL
[2]
  concentration at 0.25 h: 168 ng/mL
SN12C
  GI50: 0.95 µM
HOP-62
  GI50: 0.7 µM
Plasma [3]
  Cp: 168 ng/mL
Plasma [4]
  Cp: 44.7 ng/mL
DU-145
  GI50: 1.8 µM
UACC-62
  GI50: 0.36 µM
Plasma [5]
  Cp: 5 ng/mL
[16]
  Activity: 0.44 g
SF-539
  GI50: 0.32 µM
HCT-116
  GI50: 0.47 µM
OVCAR-3
  GI50: 0.21 µM
Plasma [6]
  Cp: 11.3 ng/mL
Plasma [7]
  Cp: 5.4 ng/mL
Plasma [8]
  Cp: 6.3 ng/mL
Plasma [9]
  Cp: 5 ng/mL
Plasma [10]
  Cp: 764 ng/mL
Plasma [11]
  Cp: 5 ng/mL
MDA-MB-435
  GI50: 0.08 µM
[12]
  concentration at 5 min: 764 ng/mL
[13]
  concentration at 2 h: 5 ng/mL
[14]
  concentration at 0.5 h: 44.7 ng/mL
Plasma [15]
  Cp: 5 ng/mL

## COc1cc2c(cc1OP(=O)([O-])O)CC[C@@H]1[C@@H]2CC[C@]2(C)[C@@H](O)CC[C@@H]12.[Na+]
[1]
  concentration at 1 h: 1.2 ng/mL
[2]
  concentration at 0.25 h: 31.3 ng/mL
SN12C
  GI50: 1.31 µM
HOP-62
  GI50: 0.69 µM
[17]
  Activity: 0.44 g
Plasma [3]
  Cp: 57.3 ng/mL
Plasma [4]
  Cp: 22.3 ng/mL
DU-145
  GI50: 2.95 µM
UACC-62
  GI50: 1.32 µM
Plasma [5]
  Cp: 12.7 ng/mL
[16]
  Activity: 0.23 g
SF-539
  GI50: 0.66 µM
HCT-116
  GI50: 1.45 µM
OVCAR-3
  GI50: 0.34 µM
Plasma [6]
  Cp: 5.3 ng/mL
Plasma [7]
  Cp: 8.8 ng/mL
Plasma [8]
  Cp: 16.3 ng/mL
Plasma [9]
  Cp: 2.7 ng/mL
Plasma [10]
  Cp: 153.4 ng/mL
Plasma [11]
  Cp: 5 ng/mL
MDA-MB-435
  GI50: 0.11 µM
[12]
  concentration at 5 min: 366 ng/mL
[13]
  concentration at 2 h: < 1 ng/mL
[14]
  concentration at 0.5 h: 7.1 ng/mL
Plasma [15]
  Cp: 5 ng/mL
